Source: ChEMBL document CHEMBL6115024 (J Med Chem, 2025)
Active and inactive are the calls of the source. The rule behind the calls is not given here.

Columns and labels:
[1] = molecular target: T1, Glucagon-like peptide 1 receptor (Homo sapiens, UniProt P43220); experiment: Agonist activity at GLP-1 receptor (unknown origin) overexpressed in CHO-K1 cells assessed as cAMP production incubated for 30 mins in presence of HSA by HitHunter cAMP assay; format: functional, cell-based
[2] = molecular target: T1, Glucagon-like peptide 1 receptor; experiment: Agonist activity at GLP-1 receptor (unknown origin) overexpressed in CHO-K1 cells assessed as cAMP production incubated for 30 mins by HitHunter cAMP assay; format: functional, cell-based
Mus musculus [3] = experiment: Induction of glycemic control in diet-induced obese C57BL/6 mouse assessed as reduction in fat mass at 3 to 100 nmol/kg, sc treated for 40 days administered on every 4 days; format: functional, organism-based; details: dose 3-100 nmol/kg, time 40.0 day
How it was run: (§1)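 Male C57BL/6 mice fed 45% kcal fat diet from 6 to 18–20 weeks old, kept on diet, given sc PBS (100 μL) or 3–100 nmol/kg every 4 days for 40 days; glucose monitored; body weight, composition, blood chemistry and H&E histology of fixed liver and iWAT assessed post-treatment.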

Mus musculus [4] = experiment: Blood glucose lowering effect in db/db mouse assessed as blood glucose level at 30 nmol/kg, sc treated for 8 weeks administered on every 2 days (reference value: 17 to 30 mmol/L); format: functional
Mus musculus [5] = experiment: Induction of glycemic control in db/db mouse assessed as reduction in microvesicular steatosis in liver at 10 to 30 nmol/kg, sc treated for 8 weeks administered on every 2 days by H and E staining based analysis; format: functional, organism-based; details: dose 10-30 nmol/kg
How it was run: (§2)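 After 8 weeks of sc dosing (10 or 30 nmol/kg every 2 days) of db/db mice, liver and iWAT fixed in 4% paraformaldehyde, paraffin-embedded, sectioned and H&E stained; adipocyte area and diameter distributions and liver steatosis, hypertrophy, ballooning scored.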

Mus musculus [6] = experiment: Effect on liver weight in db/db mouse at 10 to 30 nmol/kg, sc treated for 8 weeks administered on every 2 days; format: functional, organism-based; details: dose 10-30 nmol/kg
How it was run: (§3)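 db/db mice dosed sc with PBS or 10 or 30 nmol/kg every 2 days for 8 weeks; body weight, food and water intake recorded every 2 days; on day 59 heart, liver, iWAT and BAT excised and weighed; mean ± SEM, ANOVA with multiple comparisons.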

Mus musculus [7] = experiment: Induction of glycemic control in diet-induced obese C57BL/6 mouse assessed as increase in proportion of small adipocytes at 3 to 100 nmol/kg, sc treated for 40 days administered on every 4 days by H and E staining based analysis; format: functional, organism-based; details: dose 3-100 nmol/kg, time 40.0 day; how it was run: as §1
Mus musculus [8] = experiment: Induction of glycemic control in diet-induced obese C57BL/6 mouse assessed as reduction in blood glucose level at 30 nmol/kg, sc treated for 40 days administered on every 4 days relative to control; format: functional, organism-based; details: time 40.0 day
Mus musculus [9] = experiment: Induction of glycemic control in diet-induced obese C57BL/6 mouse assessed as decrease in total cholesterol level at 100 nmol/kg, sc treated for 40 days administered on every 4 days; format: functional, organism-based; details: time 40.0 day; how it was run: as §1
Pancreatic islet = experiment: Induction of insulin secretion in C57BL6/J mouse pancreatic islet at 10 to 100 nM incubated for 24 hrs in presence of 2.5 mM glucose by ELISA; format: functional, cell-based; details: dose 10-100 nM
Mus musculus [10] = experiment: Induction of glycemic control in db/db mouse assessed as reduction in polydipsia at 10 to 30 nmol/kg, sc treated for 8 weeks administered on every 2 days; format: functional, organism-based; details: dose 10-30 nmol/kg; how it was run: as §3
Mus musculus [11] = experiment: Induction of glycemic control in db/db mouse assessed as reduction in blood glucose level at 30 nmol/kg, sc measured after 48 hrs; format: functional, organism-based
Mus musculus [12] = experiment: Inhibition of fatty liver in GAN-DIO-NASH C57BL/6JNarl mouse assessed as improvement in liver health at 30 nmol/kg, sc qd for 70 days; format: functional, organism-based; details: time 70.0 day
How it was run: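 Male GAN-DIO-NASH mice on GAN diet dosed daily with PBS or 5–30 nmol/kg for 10 weeks; body weight, fat mass and ALT on days 0 and 70, liver H&E at 20×, liver triglycerides post-treatment; mean ± SEM, ANOVA or Student's t test.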

Mus musculus [13] = experiment: Induction of glycemic control in db/db mouse assessed as reduction in large lipid droplets in liver at 10 to 30 nmol/kg, sc treated for 8 weeks administered on every 2 days by H and E staining based analysis; format: functional, organism-based; details: dose 10-30 nmol/kg; how it was run: as §2
Mus musculus [14] = experiment: Induction of glycemic control in db/db mouse assessed as reduction in blood glucose level at 1 to 100 nmol/kg, sc measured upto 120 hrs; format: functional, organism-based
How it was run: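 db/db mice, three per dose group, got a single sc dose of 1, 3, 10, 30 or 100 nmol/kg, with a PBS control. Blood glucose was measured before dosing and at multiple time points after. EC50 was derived from the dose–response profiles by nonlinear regression. Mean ± SEM.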

Mus musculus [15] = experiment: Induction of glycemic control in db/db mouse assessed as reduction in […] in liver at 10 to 30 nmol/kg, sc treated for 8 weeks administered on every 2 days by H and E staining based analysis; format: functional, organism-based; details: dose 10-30 nmol/kg
Mus musculus [16] = experiment: Effect on heart weight in db/db mouse at 10 to 30 nmol/kg, sc treated for 8 weeks administered on every 2 days; format: functional, organism-based; details: dose 10-30 nmol/kg; how it was run: as §3
Mus musculus [17] = experiment: Induction of glycemic control in db/db mouse assessed as reduction in proportion of iWAT weight to total body weight at 10 to 30 nmol/kg, sc treated for 8 weeks administered on every 2 days; format: functional, organism-based; details: dose 10-30 nmol/kg; how it was run: as §3
Mus musculus [18] = experiment: Effect on brown adipose tissue weight in db/db mouse at 10 to 30 nmol/kg, sc treated for 8 weeks administered on every 2 days; format: functional, organism-based; details: dose 10-30 nmol/kg; how it was run: as §3
Mus musculus [19] = experiment: Induction of glycemic control in diet-induced obese C57BL/6 mouse assessed as increase in lean mass at 3 to 100 nmol/kg, sc treated for 40 days administered on every 4 days; format: functional, organism-based; details: dose 3-100 nmol/kg, time 40.0 day; how it was run: as §1
Mus musculus [20] = experiment: Induction of glycemic control in db/db mouse assessed as reduction in hepatocyte ballooning at 10 to 30 nmol/kg, sc treated for 8 weeks administered on every 2 days by H and E staining based analysis; format: functional, organism-based; details: dose 10-30 nmol/kg; how it was run: as §2
Mus musculus [21] = experiment: Induction of glycemic control in diet-induced obese C57BL/6 mouse assessed as decrease in proportion of large adipocytes at 3 to 100 nmol/kg, sc treated for 40 days administered on every 4 days by H and E staining based analysis; format: functional, organism-based; details: dose 3-100 nmol/kg, time 40.0 day; how it was run: as §1
Mus musculus [22] = experiment: Induction of glycemic control in db/db mouse assessed as reduction in macrovesicular steatosis in liver at 10 to 30 nmol/kg, sc treated for 8 weeks administered on every 2 days by H and E staining based analysis; format: functional, organism-based; details: dose 10-30 nmol/kg; how it was run: as §2
Mus musculus [23] = experiment: Induction of glycemic control in db/db mouse assessed as reduction in polyphagia at 10 to 30 nmol/kg, sc treated for 8 weeks administered on every 2 days; format: functional, organism-based; details: dose 10-30 nmol/kg; how it was run: as §3
Mus musculus [24] = experiment: Effect on ALT level in diet-induced obese C57BL/6 mouse at 3 to 100 nmol/kg, sc treated for 40 days administered on every 4 days; format: functional, organism-based; details: dose 3-100 nmol/kg, time 40.0 day
Mus musculus [25] = experiment: Induction of glycemic control in db/db mouse assessed as reduction in blood glucose level administered subcutaneously measured upto 120 hrs; format: functional, organism-based; details: dose 1-100 nmol/kg, route sc
Albumin = Albumin (Homo sapiens, UniProt P02768); experiment: Binding affinity to CM5-chip immobilized human serum albumin assessed as fold change in equilibrium association constant by SPR analysis relative to semaglutide
Albumin, sequence (P02768 whole entry): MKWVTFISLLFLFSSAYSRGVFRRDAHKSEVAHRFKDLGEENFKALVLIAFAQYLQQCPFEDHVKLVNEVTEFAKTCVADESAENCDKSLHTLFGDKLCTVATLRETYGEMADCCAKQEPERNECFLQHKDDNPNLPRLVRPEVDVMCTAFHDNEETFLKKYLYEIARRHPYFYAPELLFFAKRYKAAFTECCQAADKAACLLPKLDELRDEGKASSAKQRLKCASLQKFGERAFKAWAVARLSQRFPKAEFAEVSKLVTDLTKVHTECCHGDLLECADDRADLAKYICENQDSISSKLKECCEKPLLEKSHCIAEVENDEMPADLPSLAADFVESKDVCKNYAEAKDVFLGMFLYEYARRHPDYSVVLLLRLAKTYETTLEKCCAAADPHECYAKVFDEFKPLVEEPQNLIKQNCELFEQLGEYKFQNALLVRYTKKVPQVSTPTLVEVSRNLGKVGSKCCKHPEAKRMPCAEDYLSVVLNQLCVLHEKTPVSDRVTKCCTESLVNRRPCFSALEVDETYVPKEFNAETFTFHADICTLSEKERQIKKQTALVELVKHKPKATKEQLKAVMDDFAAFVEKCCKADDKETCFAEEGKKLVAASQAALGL

T1 sequence (P43220 whole entry): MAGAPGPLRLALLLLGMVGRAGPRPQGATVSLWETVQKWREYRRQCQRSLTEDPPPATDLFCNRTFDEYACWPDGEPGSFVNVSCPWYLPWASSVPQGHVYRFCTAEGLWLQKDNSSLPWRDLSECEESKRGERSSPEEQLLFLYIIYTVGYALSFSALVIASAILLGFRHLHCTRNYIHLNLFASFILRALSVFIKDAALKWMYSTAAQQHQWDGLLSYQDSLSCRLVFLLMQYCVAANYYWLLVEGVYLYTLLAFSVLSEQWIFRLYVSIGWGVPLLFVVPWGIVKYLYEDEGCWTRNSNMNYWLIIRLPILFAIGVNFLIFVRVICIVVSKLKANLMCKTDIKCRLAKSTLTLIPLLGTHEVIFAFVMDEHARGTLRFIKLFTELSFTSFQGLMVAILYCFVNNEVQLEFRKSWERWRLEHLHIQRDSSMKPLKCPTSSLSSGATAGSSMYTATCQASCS

## CCCCCCCCCCCCCCCC(=O)N[C@@H](CCC(=O)NCCCC[C@@H](NC(=O)CCOCCOCCOCCOCCNC(=O)CCc1cn(CC(=O)N[C@@H](CCC(=O)NCCCC[C@H](NC(=O)[C@H](C)NC(=O)[C@H](C)NC(=O)[C@H](CCC(N)=O)NC(=O)CNC(=O)[C@H](CCC(=O)O)NC(=O)[C@H](CC(C)C)NC(=O)[C@H](Cc2ccc(O)cc2)NC(=O)[C@H](CO)NC(=O)[C@H](CO)NC(=O)[C@@H](NC(=O)[C@H](CC(=O)O)NC(=O)[C@H](CO)NC(=O)[C@@H](NC(=O)[C@H](Cc2ccccc2)NC(=O)[C@@H](NC(=O)CNC(=O)[C@H](CCC(=O)O)NC(=O)C(C)(C)NC(=O)[C@@H](N)Cc2cnc[nH]2)[C@@H](C)O)[C@@H](C)O)C(C)C)C(=O)N[C@@H](CCC(=O)O)C(=O)N[C@@H](Cc2ccccc2)C(=O)N[C@H](C(=O)N[C@@H](C)C(=O)N[C@@H](Cc2c[nH]c3ccccc23)C(=O)N[C@@H](CC(C)C)C(=O)N[C@H](C(=O)N[C@@H](CCCNC(=N)N)C(=O)NCC(=O)N[C@@H](CCCNC(=N)N)C(=O)NCC(=O)O)C(C)C)[C@@H](C)CC)C(=O)O)nn1)C(=O)NCCOCCOCCOCCOCCC(=O)N[C@H](CCCCNC(=O)CC[C@@H](NC(=O)CCCCCCCCCCCCCCCCC(=O)O)C(=O)O)C(=O)O)C(=O)O
[1]
  EC50: 43.3 nM
[2]
  EC50: 0.92 nM

## CC[C@H](C)[C@H](NC(=O)[C@H](Cc1ccccc1)NC(=O)[C@H](CCC(=O)O)NC(=O)[C@H](CCCCNC(=O)COCCOCCNC(=O)COCCOCCNC(=O)CC[C@H](NC(=O)CCCCCCCCCCCCCCCCC(=O)O)C(=O)O)NC(=O)[C@H](C)NC(=O)[C@H](C)NC(=O)[C@H](CCC(N)=O)NC(=O)CNC(=O)[C@H](CCC(=O)O)NC(=O)[C@H](CC(C)C)NC(=O)[C@H](Cc1ccc(O)cc1)NC(=O)[C@H](CO)NC(=O)[C@H](CO)NC(=O)[C@@H](NC(=O)[C@H](CC(=O)O)NC(=O)[C@H](CO)NC(=O)[C@@H](NC(=O)[C@H](Cc1ccccc1)NC(=O)[C@@H](NC(=O)CNC(=O)[C@H](CCC(=O)O)NC(=O)C(C)(C)NC(=O)[C@@H](N)Cc1cnc[nH]1)[C@@H](C)O)[C@@H](C)O)C(C)C)C(=O)N[C@@H](C)C(=O)N[C@@H](Cc1c[nH]c2ccccc12)C(=O)N[C@@H](CC(C)C)C(=O)N[C@H](C(=O)N[C@@H](CCCNC(=N)N)C(=O)NCC(=O)N[C@@H](CCCNC(=N)N)C(=O)NCC(=O)O)C(C)C
Mus musculus [3]
  Activity: inactive
Mus musculus [4]
  Activity: 17.7 mmol/L
Mus musculus [5]
  Activity: Active
Mus musculus [6]
  Activity: No effect
Mus musculus [7]
  Activity: inactive
Mus musculus [8]
  Activity: inactive
Mus musculus [9]
  Activity: Active
Pancreatic islet
  Activity: inactive
Mus musculus [10]
  Activity: Active
Mus musculus [11]
  Activity: inactive
Mus musculus [12]
  inhibition: Active
Mus musculus [13]
  Activity: Active
Mus musculus [14]
  EC50: 9.24 nM
Mus musculus [15]
  Activity: Active
Mus musculus [16]
  Activity: No effect
Mus musculus [17]
  Activity: Active
Mus musculus [18]
  Activity: No effect
Mus musculus [19]
  Activity: inactive
Mus musculus [20]
  Activity: Active
Mus musculus [21]
  Activity: inactive
Mus musculus [22]
  Activity: Active
Mus musculus [23]
  Activity: Active
Mus musculus [24]
  Activity: No effect
Mus musculus [25]
  Activity: Dose-dependent-effect

## CCCCCCCCCCCCCCCC(=O)N[C@@H](CCC(=O)NCCCC[C@H](NC(=O)CCOCCOCCOCCOCCNC(=O)CCc1cn(CC(=O)N[C@@H](CCC(=O)NCCCC[C@H](NC(=O)[C@H](C)NC(=O)[C@H](C)NC(=O)[C@H](CCC(N)=O)NC(=O)CNC(=O)[C@H](CCC(=O)O)NC(=O)[C@H](CC(C)C)NC(=O)[C@H](Cc2ccc(O)cc2)NC(=O)[C@H](CO)NC(=O)[C@H](CO)NC(=O)[C@@H](NC(=O)[C@H](CC(=O)O)NC(=O)[C@H](CO)NC(=O)[C@@H](NC(=O)[C@H](Cc2ccccc2)NC(=O)[C@@H](NC(=O)CNC(=O)[C@H](CCC(=O)O)NC(=O)[C@H](C)NC(=O)[C@@H](N)Cc2cnc[nH]2)[C@@H](C)O)[C@@H](C)O)C(C)C)C(=O)N[C@@H](CCC(=O)O)C(=O)N[C@@H](Cc2ccccc2)C(=O)N[C@H](C(=O)N[C@@H](C)C(=O)N[C@@H](Cc2c[nH]c3ccccc23)C(=O)N[C@@H](CC(C)C)C(=O)N[C@H](C(=O)N[C@@H](CCCNC(=N)N)C(=O)NCC(=O)N[C@@H](CCCNC(=N)N)C(=O)NCC(=O)O)C(C)C)[C@@H](C)CC)C(=O)O)nn1)C(=O)NCCOCCOCCOCCOCCC(=O)N[C@@H](CCCCNC(=O)CC[C@H](NC(=O)CCCCCCCCCCCCCCC)C(=O)O)C(=O)OC)C(=O)O
Albumin
  fold change (FC): 8
